Activity calls are given as the source filed them. No cut-off for these calls is given here.

For data set [1], the target named is T1, Nuclear factor erythroid 2-related factor 2 (Mus musculus) (UniProt Q60795).
T1 sequence (whole entry): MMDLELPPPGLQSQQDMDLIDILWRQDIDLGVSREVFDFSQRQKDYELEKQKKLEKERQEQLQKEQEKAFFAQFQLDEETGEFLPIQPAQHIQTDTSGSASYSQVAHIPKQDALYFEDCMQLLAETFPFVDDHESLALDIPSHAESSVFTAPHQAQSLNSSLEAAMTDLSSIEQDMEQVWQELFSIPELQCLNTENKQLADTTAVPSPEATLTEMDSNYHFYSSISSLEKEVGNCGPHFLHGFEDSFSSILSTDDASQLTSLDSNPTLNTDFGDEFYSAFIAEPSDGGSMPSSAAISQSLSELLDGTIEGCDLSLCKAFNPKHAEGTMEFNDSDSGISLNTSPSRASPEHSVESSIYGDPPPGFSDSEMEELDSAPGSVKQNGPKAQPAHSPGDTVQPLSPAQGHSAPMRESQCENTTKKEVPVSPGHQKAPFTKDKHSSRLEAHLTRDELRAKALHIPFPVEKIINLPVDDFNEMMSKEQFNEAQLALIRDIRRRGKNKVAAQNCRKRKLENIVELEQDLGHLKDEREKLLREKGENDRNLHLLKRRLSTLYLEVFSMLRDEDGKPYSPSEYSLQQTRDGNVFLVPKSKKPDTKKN
Nature of the data set: Activation of Nrf2 in mouse BV-2 cells assessed as increase in HO1 mRNA expression after 6 hrs by RT-qPCR analysis. Particulars: filed as activator, dose 0.03-1 µM. The class given is cell-based. The method, boiled down:
(§1)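 BV-2 cells exposed to a range of concentrations for 6 h. Ho1, Gclc, Gclm and Sod1 mRNA quantified by RT-qPCR and expressed relative to vehicle-treated control. Mean ± SEM, n = 3; Student's t-test.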

In data set [2] the target is T1, Nuclear factor erythroid 2-related factor 2 (Mus musculus). Nature of the data set: Activation of Nrf2 in mouse BV-2 cells assessed as increase in HO1 expression after 6 hrs by Western blot analysis. It counts as cell-based. Particulars: filed as activator, dose 0.02-10 µM. The method, boiled down:
(§2)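 BV-2 microglia grown in RPMI-1640 with 10% FBS, penicillin-streptomycin and 2 mM L-glutamine at 37 °C, 5% CO2. Cells exposed to a range of concentrations for 6 h, then HO-1, GCLC, GCLM and SOD1 protein measured by Western blot. Band intensity normalized to β-actin and given as fold of vehicle control. Mean ± SEM, n = 3, three separate experiments.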

Data set [3] shares this target. Nature of the data set: Activation of Nrf2 in mouse BV-2 cells assessed as increase in Sod1 mRNA expression after 6 hrs by RT-qPCR analysis. It counts as cell-based. As to conditions: filed as activator, dose 0.03-1 µM. The method, boiled down:
as §1

Data set [4] has the same target. Nature of the data set: Activation of Nrf2 in mouse BV-2 cells assessed as increase in nuclear Nrf2 levels at 0.5 uM after 6 hrs by Western blot analysis relative to control. The class given is cell-based. As to conditions: filed as activator.
Data set [5] addresses CYP3A4 (Homo sapiens, UniProt P08684). The data set can be described thus: Inhibition of CYP3A4 (unknown origin) assessed as residual activity. The class given is ADME.
The target of data set [6] is T1, Nuclear factor erythroid 2-related factor 2 (Mus musculus). Nature of the data set: Activation of Nrf2 in mouse BV-2 cells assessed as increase in Gclc mRNA expression at 1 uM after 6 hrs by RT-qPCR analysis relative to control. Particulars: filed as activator. The class given is cell-based. The method, boiled down:
as §1

Data set [7] relates to BV-2. The data set can be described thus: Antiinflammatory activity in mouse BV-2 cells assessed as inhibition of LPS-induced IL6 production preincubated for 6 hrs followed by LPS stimulation and measured after 24 hrs by ELISA. Particulars: dose 0.02-2 µM, time 30.0 hrs. The class given is functional, cell-based. The method, boiled down: (§3)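 BV-2 cells seeded in 12-well plates and pretreated 6 h with compound at […]. LPS then added for 24 h. TNF-α and IL-6 released into the medium quantified by ELISA. Mean ± SEM, n = 3, three separate experiments.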

Data set [8] has as its target T1, Nuclear factor erythroid 2-related factor 2 (Mus musculus). Nature of the data set: Activation of Nrf2 in mouse BV-2 cells assessed as increase in GCLM expression at 10 uM after 6 hrs by Western blot analysis relative to control. It counts as cell-based. As to conditions: filed as activator. The method, boiled down: as §2
Data set [9] deals with Mus musculus. Nature of the data set: Neuroprotective activity in MPTP-induced C57BL/6 mouse model of Parkinson's disease assessed as […] TH-immunoreactive fiber density at 30 mg/kg, po pretreated for 1 day followed by MPTP challenge and subsequent compound dosing for 2 days measured 6 days post-MPTP challenge by immunohistochemistry. As to conditions: time 7.0 day. It counts as functional, organism-based. The method, boiled down: (§4)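 Male C57BL/6 mice, 10 weeks old, 23–26 g, n = 10 per group. Dosed 30 mg/kg p.o. for 3 consecutive days in 10% N-methyl-2-pyrrolidone/20% Tween-80 in water. On day 2, MPTP-HCl 20 mg/kg i.p. given four times at 2 h intervals. Coat-hanger (scored 1–5, test done twice) and vertical grid tests run 6 days after MPTP. Brains taken next day for anti-TH immunohistochemistry (1:1000, DAB).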

Data set [10] in a line: Cytotoxicity against mouse BV-2 cells assessed cell viability at 10 uM measured after 6 hrs by Ez-cytox reagent based assay relative to control. Particulars: read-out: Activity.
Data set [11] deals with Mus musculus. Nature of the data set: Neuroprotective activity in MPTP-induced C57BL/6 mouse model of Parkinson's disease assessed as reduction in time to turn at 30 mg/kg, po pretreated for 1 day followed by MPTP challenge and subsequent compound dosing for 2 days measured 6 days post MPTP challenge by vertical grid test. It counts as functional, organism-based. As to conditions: time 7.0 day. The method, boiled down: as §4

The target of data set [12] is T1, Nuclear factor erythroid 2-related factor 2 (Mus musculus). Nature of the data set: Activation of Nrf2 in mouse BV-2 cells assessed as increase in Gclc mRNA expression after 6 hrs by RT-qPCR analysis. The class given is cell-based. Particulars: filed as activator, dose 0.03-1 µM. The method, boiled down:
as §1

Data set [13] relates to BV-2. Nature of the data set: Antiinflammatory activity in mouse BV-2 cells assessed as inhibition of LPS-induced TNFalpha production preincubated for 6 hrs followed by LPS stimulation and measured after 24 hrs by ELISA. Particulars: dose 0.02-2 µM, time 30.0 hrs. It counts as functional, cell-based. The method, boiled down: as §3
A short description of data set [14]: Cytotoxicity against mouse BV-2 cells assessed cell viability at 0.3 uM measured after 6 hrs by Ez-cytox reagent based assay relative to control. Particulars: read-out: Activity. The method, boiled down:
(§5)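 BV-2 cells (1.0 × 10⁴/well) grown 24 h at 37 °C, 5% CO2, then treated 6 h at […]. Viability expressed as percent of control.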

Data set [15] addresses T1, Nuclear factor erythroid 2-related factor 2 (Mus musculus). The data set can be described thus: Activation of Nrf2 in mouse BV-2 cells assessed as increase in Sod1 mRNA expression at 1 uM after 6 hrs by RT-qPCR analysis relative to control. The class given is cell-based. Particulars: filed as activator. The method, boiled down:
as §1

Data set [16] concerns Mus musculus. Nature of the data set: Neuroprotective activity in MPTP-induced C57BL/6 mouse model of Parkinson's disease assessed as ability to pull and climb to the top of the hanger at 30 mg/kg, po pretreated for 1 day followed by MPTP challenge and subsequent compound dosing for 2 days measured 6 days post MPTP challenge by coat-hanger test. As to conditions: time 7.0 day. The class given is functional, organism-based. The method, boiled down:
as §4

Data set [17] has as its target T1, Nuclear factor erythroid 2-related factor 2 (Mus musculus). The data set can be described thus: Activation of Nrf2 in mouse BV-2 cells assessed as increase in SOD1 expression after 6 hrs by Western blot analysis. The class given is cell-based. As to conditions: filed as activator, dose 0.02-10 µM. The method, boiled down:
as §2

Data set [18] is described as follows: Stability in human plasma assessed as parent compound remaining after 30 mins by LC-MS/MS analysis. The class given is ADME, cell-free. Particulars: read-out: Stabilty.
The target of data set [19] is CYP2C9 (Homo sapiens, UniProt P11712). The data set can be described thus: Inhibition of CYP2C9 (unknown origin) assessed as residual activity. The class given is ADME.
CYP2C9, sequence (P11712 whole entry): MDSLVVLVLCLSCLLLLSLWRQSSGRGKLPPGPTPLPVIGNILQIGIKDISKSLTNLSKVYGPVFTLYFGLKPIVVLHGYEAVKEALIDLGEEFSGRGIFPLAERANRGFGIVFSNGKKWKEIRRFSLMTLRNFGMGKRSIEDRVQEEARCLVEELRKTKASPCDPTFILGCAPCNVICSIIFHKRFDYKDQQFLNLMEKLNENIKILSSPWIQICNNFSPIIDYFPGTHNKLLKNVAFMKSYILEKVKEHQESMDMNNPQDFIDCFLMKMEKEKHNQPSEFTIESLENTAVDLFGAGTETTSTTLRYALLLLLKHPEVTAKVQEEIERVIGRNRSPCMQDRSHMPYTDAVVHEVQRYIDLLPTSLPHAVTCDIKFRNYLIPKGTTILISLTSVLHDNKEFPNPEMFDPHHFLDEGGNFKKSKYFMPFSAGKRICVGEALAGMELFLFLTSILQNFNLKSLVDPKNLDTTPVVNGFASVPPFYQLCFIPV
The target in data set [20] is CYP2C19 (Homo sapiens, UniProt P33261). The data set can be described thus: Inhibition of CYP2C19 (unknown origin) assessed as residual activity. It counts as ADME.
CYP2C19, sequence (P33261 whole entry): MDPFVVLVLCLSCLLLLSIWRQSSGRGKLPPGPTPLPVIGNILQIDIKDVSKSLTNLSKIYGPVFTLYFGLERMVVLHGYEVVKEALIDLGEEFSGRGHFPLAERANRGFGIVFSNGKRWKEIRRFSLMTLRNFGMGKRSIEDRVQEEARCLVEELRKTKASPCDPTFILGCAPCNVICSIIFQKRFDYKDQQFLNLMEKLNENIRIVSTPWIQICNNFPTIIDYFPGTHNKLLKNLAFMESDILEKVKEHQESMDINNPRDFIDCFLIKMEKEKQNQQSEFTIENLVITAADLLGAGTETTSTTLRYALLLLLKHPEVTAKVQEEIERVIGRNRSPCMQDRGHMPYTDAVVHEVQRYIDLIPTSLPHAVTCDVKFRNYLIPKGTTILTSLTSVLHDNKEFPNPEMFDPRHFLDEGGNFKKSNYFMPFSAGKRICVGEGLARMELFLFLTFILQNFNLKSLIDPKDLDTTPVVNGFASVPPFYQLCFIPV
Data set [21] is described as follows: Cytotoxicity against mouse BV-2 cells assessed cell viability at 1 uM measured after 6 hrs by Ez-cytox reagent based assay relative to control. Particulars: read-out: Activity. The method, boiled down:
as §5

A short description of data set [22]: Cytotoxicity against mouse BV-2 cells assessed cell viability at 0.1 uM measured after 6 hrs by Ez-cytox reagent based assay relative to control. Particulars: read-out: Activity. The method, boiled down: as §5

CYP3A4, sequence (P08684 whole entry): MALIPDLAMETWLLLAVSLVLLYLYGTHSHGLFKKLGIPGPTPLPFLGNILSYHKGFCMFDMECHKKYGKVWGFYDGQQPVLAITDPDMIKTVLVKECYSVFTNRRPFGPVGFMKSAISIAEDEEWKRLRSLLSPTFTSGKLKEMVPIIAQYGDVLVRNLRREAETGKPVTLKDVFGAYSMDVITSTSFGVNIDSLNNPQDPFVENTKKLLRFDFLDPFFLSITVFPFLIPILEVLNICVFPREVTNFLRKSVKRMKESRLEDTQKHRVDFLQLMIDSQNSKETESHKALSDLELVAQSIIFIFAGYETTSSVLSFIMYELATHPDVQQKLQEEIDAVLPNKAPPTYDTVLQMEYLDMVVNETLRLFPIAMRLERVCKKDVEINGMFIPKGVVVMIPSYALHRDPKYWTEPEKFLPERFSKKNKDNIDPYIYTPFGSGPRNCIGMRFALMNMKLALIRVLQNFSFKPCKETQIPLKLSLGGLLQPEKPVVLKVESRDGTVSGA

Regarding `O=S(=O)(/C=C/c1ncccc1Cl)c1ccccc1Cl`, the Activity entry in data set [1], in data set [2], in data set [3], in [12] and in [17] was “Dose-dependent effect” in each case. In addition, the fold change (FC) in data set [4] was 11; in data set [6], 2.6; in [8], 26.1; in data set [15], 2.5. The activity turned out to be 91.2% in data set [5], 69.1% in [19] and 27.8% in [20]. Besides, the inhibition entry in [7] and in data set [13] was “Dose-dependent effect” throughout. The Activity entry in [9], in data set [11] and in data set [16] was “Active” each time. Also, the viability at 6 h, 10 µM in data set [10] was 100%. Further, in data set [14], the viability at 6 h, 0.3 µM amounted to 100%. For the same compound, the remaining at 0.5 h in data set [18] was found to be 97%. Besides, the viability at 6 h, 1 µM in [21] worked out at 98.9%. In data set [22], the viability at 6 h, 0.1 µM amounted to 100%.

The values are drawn from ChEMBL document CHEMBL4706647, “Development and optimization of halogenated vinyl sulfones as Nrf2 activators for the treatment of Parkinson's disease” (Eur J Med Chem, 2021).
